# Screens: PubChem BioAssay, several laboratories
# Sampled rows, rich in hits. Any-hit rate of the full collection: about 2.8%.
# UBC13 inh: inhibitors of human UBC13 polyubiquitin chain formation; P61088; TR-FRET; inhibition, % at 20 µM; hit rate 0.47% among 330,000; in the data active = inhibition above about 45%, passing the limit was not always enough; inconclusive = no clear call, values can overlap the other calls
# Target sequence (P61088 whole entry, looked up): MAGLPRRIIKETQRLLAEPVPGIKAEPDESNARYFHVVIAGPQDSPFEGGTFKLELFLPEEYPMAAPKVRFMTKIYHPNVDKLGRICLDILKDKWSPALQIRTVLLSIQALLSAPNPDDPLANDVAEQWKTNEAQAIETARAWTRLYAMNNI
# AI-2 QS modul: modulators of Vibrio harveyi AI-2 quorum sensing system; AID 2094; activity change, % at 7.5 µM; hit rate 0.4% among 300,000; Vibrio harveyi JMH597 AI-2 luminescence/OD600 ratio, 9 h; hits give low values; strain lacks LuxN and CqsS sensors; 0 = neutral-control median; in the data active = activity change below about -75%, passing the limit was not always enough; inconclusive = no clear call, values can overlap the other calls;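 also: luminescence divided by OD600 gain over 9 h not by final OD600 alone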
# T cruzi inh: blocks replication of Trypanosoma cruzi. inhibition, % (test concentration not listed). T. cruzi beta-gal in NIH3T3, luminescence, 90 h. hit rate 1.4% among 300,000;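 active = mean inhibition across valid replicates above about 55%, limit read from the data; inconclusive = mean below that limit but half or more replicates reach it; inactive = mean below it, under half of replicates reach it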;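 also: signal also drops with host cell toxicity which is not excluded here; 0% = plate median of DMSO wells and 100% = zero luminescence signal; higher percent means less beta-gal luminescence so fewer parasites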
#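 Read-out: Parasite load inhibition, % | Test system: Mouse NIH/3T3 fibroblasts infected with β-gal-expressing T. cruzi Tulahuen C4 | Amount: 5,000 cells/well | Medium: DMEM, 2% fetal bovine serum | Signal: GalScreen β-gal luminescence, detergent lysis, 60 min | Timing: 3 h attach, ≥90 h co-culture | Also added: Tulahuen C4 trypomastigotes, 5000/well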
# pCIP destab: lowers stability of the mouse p/CIP coactivator protein; decrease of EGFP signal, % at 10 µM; F442A p/CIP-EGFP cells, EGFP fluorescence, 16 h; AID 1984; hit rate 0.01% among 290,000; Q05BA5;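 active = EGFP signal decrease of at least 30% at 10 µM or well 3 SD below plate mean, unless failing retest; inactive = the rest, including hits failing retest or dose response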
# PP1 inh: PP1-alpha (human) inhibition in PP5 counter-screen. purified PP1alpha, OMFP fluorescence. inhibition, % at 6.7 µM. hit rate 0.9% among 320,000;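 active = inhibition above the mean inhibition of all tested compounds plus 3 SD, computed separately for each screening campaign, cut at about 15% in these data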
# Target sequence (P62136 whole entry, looked up): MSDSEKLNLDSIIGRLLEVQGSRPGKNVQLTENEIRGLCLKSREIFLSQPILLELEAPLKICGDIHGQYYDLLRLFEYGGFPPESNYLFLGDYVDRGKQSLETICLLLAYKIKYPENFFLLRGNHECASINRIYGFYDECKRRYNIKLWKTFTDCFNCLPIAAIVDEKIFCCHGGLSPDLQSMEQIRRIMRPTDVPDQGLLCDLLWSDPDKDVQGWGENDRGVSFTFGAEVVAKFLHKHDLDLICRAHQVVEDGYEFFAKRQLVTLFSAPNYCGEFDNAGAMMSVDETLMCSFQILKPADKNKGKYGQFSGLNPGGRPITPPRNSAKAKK
# JMH597 growth rt: retest: inhibitors of Vibrio harveyi JMH597 growth; growth inhibition, % at 7.5 µM; OD600 absorbance, 9 h; lacks LuxN and CqsS sensors; shares compounds with AI-2 QS modul; hit rate 1% among 750;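 active = every replicate shows growth inhibition above 50%; inconclusive = at least half, but not all, replicates pass that cutoff; inactive = fewer than half of replicates pass it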
# BB721 const-QS lum: retest counter-screen: luminescence loss in constitutive-on quorum sensing strain BB721; shares compounds with AI-2 QS modul; Vibrio harveyi BB721 luminescence, 9 h; inhibition, % at 7.5 µM; hit rate 95% among 750; AID 2727;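 active = inhibition above about 80% in every replicate, not just on average, limit read from the data; inconclusive = at least half of replicates past the limit, but not all; inactive = fewer than half of replicates past the limit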
# BB721 growth rt: retest: inhibitors of Vibrio harveyi BB721 growth; shares compounds with AI-2 QS modul; OD600 absorbance, 9 h; growth inhibition, % at 7.5 µM; hit rate 3% among 750; AID 2728;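 active = every replicate shows growth inhibition above 50%; inconclusive = at least half but not all replicates above 50% inhibition; inactive = under half of replicates above 50% inhibition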
# JMH597 AI-2 mod: Vibrio harveyi AI-2 signaling luminescence modulation – JMH597 strain, confirmation; shares compounds with AI-2 QS modul; Vibrio harveyi JMH597 AI-2 quorum sensing luminescence, 9 h; luxN and CqsS knockout, AI-2 only; inhibition, % at 7.5 µM; hit rate 97% among 750; AID 2736;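 active = every replicate shows more than 75% inhibition of signal versus neutral control wells; inconclusive = half to three quarters of replicates exceed 75% inhibition; inactive = fewer than half of replicates exceed 75% inhibition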
# Active calls of the source: *; u = inconclusive; x = not tested or not shown.
SMILES,UBC13 inh,AI-2 QS modul,T cruzi inh,pCIP destab,PP1 inh,JMH597 growth rt,BB721 const-QS lum,BB721 growth rt,JMH597 AI-2 mod
Cc1ccc(CNC(=O)CCC2CCCN(Cc3cccc4ncccc34)C2)o1 (stereo unspecified),-1,11,66*,-5,-1,x,x,x,x
O=C(NCC1CCCN(Cc2nccs2)C1)c1cccc2ccccc12 (stereo unspecified),0,24,5,-2,-3,x,x,x,x
O/N=C/Cc1[nH]c2ccccc2c1-c1ccccc1,5,-96*,7,-9,2,29,95*,-97,99*
NS(=O)(=O)c1cccc(NC(=O)CSc2ncnc3ccccc23)c1,12,-82*,-15,4,0,5,85*,8,92*
CCOC(=O)C1=C(COC(=O)CSc2ccc(C)cc2)NC(=O)NC1C (stereo unspecified),5,x,x,x,0,x,x,x,x
c1cncc(-c2nnc(SCc3cccc4ccccc34)o2)c1,10,-96*,-2,-2,2,5,99*,0,99*
CC(Oc1ccccc1)C(=O)Nc1ccc(S(=O)(=O)NCC2CCCO2)cc1 (stereo unspecified),-6,u,-12,-9,-2,29,97*,-18,100*
COC(=O)c1[nH]c2ccc(Br)cc2c1NC(=O)CN1CCCc2ccccc21,-13,12,29,-3,5,x,x,x,x
Cc1nc2nc(C)c(CCC(=O)N3CCN(c4ccccn4)CC3)c(C)n2n1,-8,9,-6,-2,-2,x,x,x,x
O=C(NC1CC1)C1CC(=O)N(c2cccc(Cl)c2)C1 (stereo unspecified),-2,-1,-13,-3,-5,x,x,x,x
O=S(=O)(c1ccc(Cl)cc1)N1CCN(Cc2ccncc2)CC1,-6,24,3,-10,2,x,x,x,x
CC1CCN(C(=O)c2cc(-c3ccccc3O)on2)CC1,-4,-84*,1,-15,1,-5,95*,12,96*
Cc1ccsc1CNCc1cc(Cl)ccc1O,34,x,x,x,-4,x,x,x,x
Cc1cc(C)cc(OCc2nc(-c3cccnc3)no2)c1,6,-95*,10,4,3,9,99*,-2,99*
O=C(Nc1ccc(Nc2ccccc2)cc1)c1cccc(F)c1,-17,-77*,4,-6,-1,13,86*,1,90*
O=C(/C=C/c1ccccc1[N+](=O)[O-])Oc1ccccc1,-5,-81*,-6,-3,1,-9,79*,14,88*
Cc1cccc(NC(=O)COC(=O)c2cc(C)oc2C)c1,-7,-88*,-8,-10,2,17,95*,18,97*
CN1CCN(Cc2ccc(OCc3ccccc3)cc2)CC1,9,27,52,0,1,x,x,x,x
Cc1ccc(C)c(COc2coc(CN3CCN(C(=O)c4ccco4)CC3)cc2=O)c1,1,15,-5,x,-8,x,x,x,x
CCCC1(c2ccccc2)NC(=O)N(CC(=O)NCc2ccc(C)cc2)C1=O (stereo unspecified),2,-91*,-8,-18,-1,-6,89*,-13,94*
Cc1ccccc1-c1nnc(SCc2ccc(F)cc2)o1,-2,-92*,8,-5,0,24,97*,69,97*
N#Cc1ccc(C(=O)Nc2nnc(-c3cccs3)o2)cc1,-12,u,35,-1,4,x,x,x,x
O=C(/C=C/c1ccc(Br)o1)NCc1ccccc1,5,-90*,13,-2,6,13,97*,19,97*
Cn1cc(C[C@H](NC(=O)OC(C)(C)C)C(=O)N[C@H](CO)Cc2ccccc2)c2ccccc21,-5,20,-2,x,-2,x,x,x,x
Cc1cc(NC(=O)COC(=O)COc2ccc(C(=O)c3ccccc3)cc2)no1,2,11,-21,-2,1,x,x,x,x
SMILES,UBC13 inh,AI-2 QS modul,T cruzi inh,pCIP destab,PP1 inh,JMH597 growth rt,BB721 const-QS lum,BB721 growth rt,JMH597 AI-2 mod
NNC(=O)CS(=O)(=O)CS(=O)(=O)CC(=O)NN,-2,-2,-10,-3,-1,x,x,x,x
CCOC(=O)c1ccc(NC(=O)CSc2nc3ncccc3[nH]2)cc1,5,-91*,-3,0,2,31,97*,40,97*
COc1cc2c(=O)n(CCC(=O)NCC3CCCO3)c(=O)n(CC(=O)Nc3ccc(C)cc3)c2cc1OC (stereo unspecified),4,51,-12,0,-4,x,x,x,x
Cc1ccccc1OCCNC(=O)c1ccc2ccccc2n1,1,-78*,6,4,1,24,91*,7,94*
CN(CC(=O)Nc1ccc(Cl)c(C(F)(F)F)c1)C(=O)c1cccs1,-2,-89*,-5,x,-5,24,98*,25,98*
Cc1ccc2nc(C)cc(Nc3ccc([N+](=O)[O-])cc3)c2c1,x,18,-46,-2,0,x,x,x,x
O=C(NC1CCCCCC1)c1ccc(Cl)c(S(=O)(=O)N2CCOCC2)c1,-4,14,-4,10,-2,x,x,x,x
CC(C)Oc1ccc(NC(=O)C2CCCNC2=O)cc1 (stereo unspecified),0,u,-9,-3,-1,-7,89*,-3,93*
COc1cccc(NC(=O)Nc2ccc(C(C)(C)C)cc2)c1,-2,-39,3,-16,x,x,x,x,x
O=[N+]([O-])c1ccc(S(=O)(=O)Nc2nc(-c3ccccc3)cs2)cc1,-21,-3,15,-13,-2,x,x,x,x
COC(=O)c1ccc(NC(=O)CN2C(=O)c3ccccc3S2(=O)=O)cc1,0,-90*,-1,-11,2,17,96*,4,97*
c1ccc(Oc2ccc(-c3ccn[nH]3)cc2)cc1,6,-73,3,3,-3,x,x,x,x
O=C(CCC1CCCCC1)Nc1ccccc1O,-12,-85*,-4,-10,1,24,94*,24,94*
NS(=O)(=O)c1ccc(N/C=C\C(=O)c2ccc(F)cc2)cc1,19,13,-6,8,-7,x,x,x,x
C=CCc1cccc(/C=N/NC(=O)c2ccccc2Br)c1O,10,11,61*,-7,3,x,x,x,x
COCCCNC(=O)Cn1cnc2sc(C)c(S(=O)(=O)N3CC(C)CC(C)C3)c2c1=O (stereo unspecified),6,29,-12,-7,0,x,x,x,x
